HNF4A DNA FP = change in binding of human HNF4A to DNA, primary screen, biochemical, fluorescence polarization, FITC-DNA. Hepatocyte nuclear factor 4-alpha (Homo sapiens), P41235. AID 1224865, 2016. 1 h. 0.3% of 360,000 active. activity change, % at 10 µM; in the data active = activity change above about 30%, passing the limit was not always enough
Rpn11 inh = Rpn11 (PSMD14) deubiquitinase inhibitors, primary screen, biochemical, fluorescence polarization, uHTS. 26S proteasome non-ATPase regulatory subunit 14 (Homo sapiens), O00487. human 26S proteasome, Ub4-pepOG fluorescence polarization; 20S core pre-blocked with epoxomicin. inhibition, % at 20 µM. 0.59% of 360,000 active;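 active = inhibition at 20 µM, scaled to each plate's controls, above about 33%, limit read from the data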
CSN deneddyl inh = inhibitors of CSN-mediated cullin deneddylation, primary screen, biochemical, fluorescence polarization, uHTS; 0.38% of 360,000 active; inhibition, % at 12.5 µM; Purified CSN, SCF-Nedd8-OG deneddylation; AID 651999, 2013; COP9 signalosome complex subunit 5 (Homo sapiens), Q92905;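 active = pattern-corrected inhibition above about 35%, with an unprinted fluorescence ratio check between 0.5 and 1.5, limit read from the data, passing the limit was not always enough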;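 also: 0% = enzyme with substrate and 100% = substrate without enzyme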
Target sequence (Q92905 whole entry, looked up, one chain of several): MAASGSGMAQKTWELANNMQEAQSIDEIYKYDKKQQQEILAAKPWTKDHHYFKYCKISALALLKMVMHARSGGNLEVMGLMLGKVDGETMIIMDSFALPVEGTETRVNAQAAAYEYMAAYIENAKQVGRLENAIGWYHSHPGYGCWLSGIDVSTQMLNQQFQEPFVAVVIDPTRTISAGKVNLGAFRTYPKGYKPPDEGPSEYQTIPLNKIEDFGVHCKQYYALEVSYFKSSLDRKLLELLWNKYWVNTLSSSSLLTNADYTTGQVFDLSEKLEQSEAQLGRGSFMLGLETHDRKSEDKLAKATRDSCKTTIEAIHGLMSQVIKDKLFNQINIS
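Schedule: reaction 90 min, room temperature / Assay system: HEK293T-derived human Csn5 enzyme / Input: Csn5 at 0.24 nM final / Measure: inhibition of Csn5 cleavage, % / Control set: substrate-only high control, full reaction low control / Technique: fluorescence polarization of the substrate / Buffer or medium: Tris/NaCl/DTT buffer, pH 7.5 / Reagent: SCFSkp2-Nedd8OG substrate at 10 nM final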
TPT1 inh = Candida albicans TPT1 enzyme inhibitors, primary screen, biochemical, fluorescence polarization; tRNA 2'-phosphotransferase TPT1 (Candida albicans SC5314); recombinant caTPT1, FP RNA substrate dephosphorylation; inhibition, % at 5 µM; 0.81% of 300,000 active;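 active = inhibition above the mean of all tested compounds plus 3 SD, set per screening campaign, cut at about 24% in these data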;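 also: plate controls were DMSO alone for no effect and ferristatin control at 100 nM for full effect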
HNF4a DNA conf = change in HNF4A binding to DNA, retest, confirmation, biochemical, fluorescence polarization, FITC-DNA. shares compounds with HNF4A DNA FP. 1 h. activity change, % at 12.5 µM. 99% of 210 active. AID 1224897, 2016; call rule not given here
* hit, by the source's call; nt = no result shown. Rows were chosen to be rich in hits. Some 1.5% of all compounds tested hit in one or more screens of this group.

SMILES | HNF4A DNA FP | Rpn11 inh | CSN deneddyl inh | TPT1 inh | HNF4a DNA conf
O=C(c1ccc([N+](=O)[O-])s1)N1CCc2ccccc21 | 67* | nt | 19 | 1 | 53*
C#CCOCCOCCOCCNc1nc(N2CCN(C(=O)[C@H](CCCCN)n3cc([C@@H](N)C(C)CC)nn3)CC2)nc(N2CCN(C(=O)[C@H](CCCCN)n3cc([C@@H](N)CC(C)C)nn3)CC2)n1 (some centres undefined) | 72* | 23 | 69* | 2 | 112*
Cc1ccc2sc(N(CCCN(C)C)C(=O)c3nc4ccccc4s3)nc2c1C | 217* | 2 | 107* | 0 | 205*
O=C(CCN1C(=O)/C(=C\c2ccccc2)SC1=S)Nc1ccc(C(=O)O)cc1 | 5 | 1 | 3 | 2 | nt
O=C(NC1CCCC1)c1cccc2c1C(=O)c1ccc(N3CCCCC3)cc1S2(=O)=O | 52* | nt | 22 | nt | 54*
CCOC(=O)C1(CC2CCCCO2)CCN(C(=O)Nc2ccc(C(=O)OC)cc2)CC1 (centres undefined) | -1 | 2 | 3 | -1 | nt
CCCCCc1ccc(C2=NNC(=O)CC2)cc1 | -4 | 0 | 2 | 2 | nt
COc1ccc(C=NNc2ccc([N+](=O)[O-])cn2)cc1 | 72* | nt | 6 | nt | 79*
CC(=O)Nc1cc2c(cc1[N+](=O)[O-])-c1ccc(F)cc1C2 | 32* | 10 | 6 | nt | 39*
CN1CCC(N(C)C(=O)c2ccc(Cl)c(S(=O)(=O)N(C)c3ccc(Cl)cc3)c2)CC1 | 3 | -2 | 2 | nt | nt
O=C(CN(CC1CCCO1)C(=O)CNS(=O)(=O)c1ccc(F)cc1)NCCc1ccccc1 (centres undefined) | 8 | -2 | -2 | 0 | nt

High-throughput results from PubChem.
